Experimental data taken from ChEMBL document CHEMBL5344428, “Discovery, Crystallographic Studies, and Mechanistic Investigations of Novel Phenylalanine Derivatives Bearing a Quinazolin-4-one Scaffold as Potent HIV Capsid Modulators” (J Med Chem, 2023).

Key:
[1] = system: Human immunodeficiency virus 1; experiment: Antiviral activity against HIV1 IIIB infected in human MT4 cells assessed as reduction in virus induced cytopathic effect measured after 5 days by MTT assay; type: functional, organism-based; settings: Human immunodeficiency virus 1, IIIB, MT4, 120 h
Summary of the method: (§1)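 MT-4 cells were infected with HIV-1 IIIB or HIV-2 ROD, and cell viability was read by MTT. […] Each value was run in at least triplicate and averaged from at least three independent experiments.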

[2] = system: Human immunodeficiency virus 2; experiment: Antiviral activity against HIV2 ROD infected in human MT4 cells assessed as reduction in virus induced cytopathic effect measured after 5 days by MTT assay; type: functional, organism-based; settings: Human immunodeficiency virus 2, ROD, MT4, 120 h; summary of the method: as §1
[3] = biological target: Structural capsid protein (Human immunodeficiency virus 1) (UniProt Q76129); experiment: Binding affinity to HIV-1 NL4.3 monomeric capsid protein assessed as Koff by SPR analysis; settings: filed as modulator
Summary of the method: (§2)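 SPR binding of compound to monomeric or disulfide-stabilised hexameric HIV-1 CA NL4.3 protein; koff, residence time and KD derived from isotherms, monomer/hexamer ratio = KD monomer/KD hexamer. Triplicate, SD.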

[4] = biological target: Structural capsid protein (Human immunodeficiency virus 1) (UniProt Q76129); experiment: Binding affinity to HIV-1 NL4.3 monomeric capsid protein assessed as residence time by SPR analysis; settings: filed as modulator; summary of the method: as §2
[5] = biological target: Structural capsid protein (Human immunodeficiency virus 1) (UniProt Q76129); experiment: Binding affinity to HIV-1 NL4.3 hexameric capsid protein assessed as Koff by SPR analysis; settings: filed as modulator; summary of the method: as §2
[6] = biological target: Structural capsid protein (Human immunodeficiency virus 1) (UniProt Q76129); experiment: Binding affinity to HIV-1 NL4.3 hexameric capsid protein assessed as residence time by SPR analysis; settings: filed as modulator; summary of the method: as §2
[7] = system: Human immunodeficiency virus 1; experiment: Antiviral activity against HIV1 NL4.3 infected in human U87.CD4.CXCR4 cells assessed as inhibition of early stage replication by measuring infection at 1 uM incubated for 48 hrs by microplate luminometer based single-round infection assay (reference value: 100.0 +/- 30.99%); type: functional; set-up: scale not given: the % may be the effect or the level left
[8] = system: Human immunodeficiency virus 1; experiment: Antiviral activity against HIV1 NL4.3 infected in human U87.CD4.CXCR4 cells assessed as inhibition of late stage replication by measuring infection at 1 uM incubated for 48 hrs by microplate luminometer based single-round infection assay (reference value: 100.0 +/- 18.40%); type: functional; set-up: scale not given: the % may be the effect or the level left
[9] = Metabolic stability in human liver microsomes assessed as half-life at 1 uM incubated for 60 mins in presence of NADPH by LC-MS/MS analysis; type: ADME, Microsome
[10] = Metabolic stability in human liver microsomes assessed as intrinsic clearance at 1 uM incubated for 60 mins in presence of NADPH by LC-MS/MS analysis; type: ADME, Microsome
[11] = Metabolic stability in human liver assessed as intrinsic clearance at 1 uM incubated for 60 mins in presence of NADPH by LC-MS/MS analysis; type: ADME, tissue-based; settings: read-out: CLH
Summary of the method: (§3)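 Human liver microsomes were used at a final 0.5 mg protein/mL, incubated 60 min with an NADPH regenerating system. The no-cofactor arm replaced NADPH with buffer. T1/2 came from linear regression of the kinetic data. CLint(mic) = (0.693/T1/2)/mg microsomal protein per mL. CLint(liver) was scaled by mg microsomal protein/g liver and g liver/kg body weight.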

[12] = Metabolic stability in human liver microsomes assessed as parent compound remaining at 1 uM incubated for 60 mins in presence of NADPH by LC-MS/MS analysis; type: ADME, Microsome; settings: 1 h; summary of the method: as §3
[13] = Metabolic stability in human liver microsomes assessed as parent compound remaining at 1 uM incubated for 60 mins in absence of NADPH by LC-MS/MS analysis; type: ADME, Microsome; settings: 1 h; summary of the method: as §3
[14] = system: Human immunodeficiency virus 1; experiment: Antiviral activity against HIV-1 IIIB infected in human MT4 cells assessed as protection against virus induced cytopathic effect; type: functional, organism-based; settings: Human immunodeficiency virus 1, IIIB; summary of the method: as §1
[15] = system: Human immunodeficiency virus 2; experiment: Antiviral activity against HIV-2 ROD infected in human MT4 cells assessed as protection against virus induced cytopathic effect; type: functional, organism-based; settings: Human immunodeficiency virus 2, ROD; summary of the method: as §1
[16] = Selectivity ratio of EC50 for antiviral activity against HIV1 IIIB infected in human MT4 cells to EC50 for antiviral activity against HIV2 ROD infected in human MT4 cells; type: toxicity, cell-based
Summary of the method: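 Ratio is EC50 against HIV-1 IIIB divided by EC50 against HIV-2 ROD. Both EC50 values come from MTT-read protection of infected MT-4 cells.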

[17] = Selectivity index, ratio of CC50 for cytotoxicity against human MT4 cells to EC50 for antiviral activity against HIV2 ROD infected in human MT4 cells; type: toxicity, cell-based; settings: read-out: Ratio CC50/EC50
Summary of the method: (§4)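 SI is CC50 divided by EC50. CC50 comes from MTT viability of uninfected MT-4 cells. EC50 comes from MTT-read protection of MT-4 cells infected with HIV-1 IIIB or HIV-2 ROD. Each value was run in at least triplicate.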

[18] = Selectivity index, ratio of CC50 for cytotoxicity against human MT4 cells to EC50 for antiviral activity against HIV1 IIIB infected in human MT4 cells; type: toxicity, cell-based; settings: read-out: Ratio CC50/EC50; summary of the method: as §4
[19] = system: MT4; experiment: (§5) Cytotoxicity against human MT4 cells assessed as reduction in cell viability incubated for 5 days by MTT assay; type: toxicity, cell-based; settings: mt4, 120 h, time 5 day
Summary of the method: (§6)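 Uninfected MT-4 cells were exposed to compound, and viability was read by the MTT method. […] Each value was run in at least triplicate and averaged from at least three independent experiments.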

[20] = as §5; type: toxicity, cell-based; settings: MT4 cells, time 5 day; summary of the method: as §6
[21] = biological target: T1, Structural capsid protein (Human immunodeficiency virus 1, UniProt Q76129); experiment: Binding affinity to HIV-1 NL4.3 monomeric capsid protein assessed as dissociation constant by SPR analysis
[22] = biological target: T1, Structural capsid protein; experiment: Binding affinity to HIV-1 NL4.3 hexameric capsid protein assessed as dissociation constant by SPR analysis
[23] = system: Human immunodeficiency virus 1; experiment: Selectivity ratio of Kd for HIV-1 NL4.3 monomeric capsid protein to Kd for HIV-1 NL4.3 hexameric capsid protein; summary of the method: as §2
[24] = biological target: T1, Structural capsid protein; experiment: Competitive binding affinity to HIV-1 NL4.3 hexameric capsid protein assessed as inhibition of CPSF6 binding to capsid protein by SPR analysis
[25] = biological target: Human immunodeficiency virus type 1 reverse transcriptase (Human immunodeficiency virus 1) (UniProt Q72547); settings: dose 100.0 nM
[26] = Cytotoxicity against human MT4 cells assessed as reduction in cell viability; type: toxicity, cell-based; summary of the method: as §6

T1 sequence (Q76129 whole entry): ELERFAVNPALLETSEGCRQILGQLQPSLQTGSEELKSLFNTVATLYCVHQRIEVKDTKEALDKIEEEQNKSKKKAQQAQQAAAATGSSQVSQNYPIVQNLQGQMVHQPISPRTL
Chain of Structural capsid protein (Human immunodeficiency virus 1) (Q76129 as listed by the source): as the sequence (Q76129 whole entry) above

| SMILES | EC50 [1] | EC50 [2] | EC50 [14] | EC50 [15] | Ratio EC50 [16] | selectivity ratio [17] | selectivity ratio [18] | CC50 [26] | also measured |
| --- | --- | --- | --- | --- | --- | --- | --- | --- | --- |
| COc1ccc(N(C)C(=O)[C@H](Cc2ccccc2)NC(=O)CN2CCN(S(=O)(=O)c3ccc(N)cc3)CC2=O)cc1 | 280 nM | 30 nM | 280 nM | 30 nM |  |  |  |  | K [3]: 13.4 s⁻¹; TIME [4]: 1.67e-05 h; K [5]: 2.04 s⁻¹; TIME [6]: 0.000133 h; Activity [7]: 0.092%; Activity [8]: 0.807%; t1/2 ([9]; microsomes, 1 h, 1 µM): 240 s; microsomal CLint at 1 µM ([10]; liver microsomes, read-out: CLH): 344 µL/min/mg; CLint scaled at 1 µM [11]: 309 mL/min/kg; Stability [12]: 0%; Stability [13]: 113.3% |
| COc1ccc(-n2c([C@H](Cc3ccccc3)NC(=O)CN3CCN(S(=O)(=O)c4ccc([N+](=O)[O-])cc4)CC3=O)nc3ccccc3c2=O)cc1 | 1510 nM | 570 nM |  |  | 2.65 | > 312 | > 119 |  | CC50 [19]: > 179000 nM |
| O=C(O)Cc1ccccc1Nc1c(Cl)cccc1Cl [DICLOFENAC] |  |  |  |  |  |  |  |  | CLint scaled at 1 µM [11]: 280 mL/min/kg |
| COc1ccc(N(C)C(=O)[C@H](Cc2ccccc2)NC(=O)Cc2c(C)[nH]c3ccccc23)cc1 | 800 nM | 2220 nM | 750 nM | 4160 nM |  |  |  |  | CC50 at 120 h [20]: > 32300 nM; K [3]: 1.58 s⁻¹; TIME [4]: 0.000183 h; Kd [21]: 969 nM; K [5]: 0.036 s⁻¹; TIME [6]: 0.00772 h; Kd [22]: 47 nM; Selectivity ratio [23]: 20.6; Activity [7]: 0.07%; Activity [8]: 4.185%; IC50 [24]: 26.6 nM; half-life at 1 µM ([9]; liver microsomes): 42 s; CLH ([10]; microsomes, 1 h, 1 µM): 2114.6 µL/min/mg; Stability [12]: 0%; Stability [13]: 106.1% |
| Cc1cc(/C=C/C#N)cc(C)c1Nc1ccnc(Nc2ccc(C#N)cc2)n1 |  |  |  |  |  |  |  |  | inhibition [25]: 50% |
| COc1ccc(N(C)C(=O)[C@H](Cc2cc(F)cc(F)c2)NC(=O)CN2CCN(S(=O)(=O)c3ccc([N+](=O)[O-])cc3)CC2)cc1 |  |  | 1010 nM | 480 nM | 2.1 | 30.9 | 14.7 | 14800 nM |  |
| COc1ccc(N(C)C(=O)[C@H](Cc2cc(F)cc(F)c2)NC(=O)CN2CCN(S(=O)(=O)c3ccc(NC(C)=O)cc3)CC2)cc1 |  |  | 210 nM | 30 nM | 7 | 3050 | 436 | 91600 nM |  |
| COc1ccc(N(C)C(=O)[C@H](Cc2cc(F)cc(F)c2)NC(=O)CN2CCN(S(=O)(=O)c3ccc(Cl)cc3)CC2)cc1 |  |  | 930 nM | 440 nM | 2.11 | 20.6 | 9.73 | 9050 nM |  |
| COc1ccc(N(C)C(=O)[C@H](Cc2cc(F)cc(F)c2)NC(=O)CN2CCN(S(=O)(=O)c3ccc(Br)cc3)CC2)cc1 |  |  | 860 nM | 350 nM | 2.46 | 37.8 | 15.4 | 13200 nM |  |
| O=C(CN1CCN(S(=O)(=O)c2ccc([N+](=O)[O-])cc2)CC1)N[C@@H](Cc1cc(F)cc(F)c1)c1nc2ccccc2c(=O)n1-c1ccc(S(=O)(=O)N2CCS(=O)(=O)CC2)cc1 | 3040 nM | 1970 nM |  |  | 1.54 | > 70.6 | > 45.6 |  | CC50 [19]: > 139000 nM |
| COc1ccc(N(C)C(=O)[C@H](Cc2cc(F)cc(F)c2)NC(=O)CN2CCN(S(=O)(=O)c3ccc(C)cc3)CC2)cc1 |  |  | 910 nM | 120 nM | 7.58 | > 1700 | > 224 | > 204000 nM |  |
| COc1ccc(N(C)C(=O)[C@H](Cc2cc(F)cc(F)c2)NC(=O)CN2CCN(S(=O)(=O)c3ccccc3N)CC2)cc1 |  |  | 520 nM | 140 nM | 3.71 | 454 | 122 | 63600 nM |  |
